Screening results from PubChem.
Sampled rows, rich in hits. Any-hit rate of the full collection: about 3.5%.
MrgX1 ag – agonists of human MrgX1 receptor, primary screen, HEK293 cells, Fluo-4 calcium flux. Mas-related G-protein coupled receptor member X1 (Homo sapiens), Q96LB2. Fluo-4 calcium fluorescence, agonist mode; stronger effect = higher value. B-score at 10 µM. hit rate 0.44% among 310,000;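 active = calcium response B-score plate-corrected fluorescence ratio at least 3 library SD, with starting fluorescence B-score inside 5 SD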
Target sequence (Q96LB2 whole entry, looked up): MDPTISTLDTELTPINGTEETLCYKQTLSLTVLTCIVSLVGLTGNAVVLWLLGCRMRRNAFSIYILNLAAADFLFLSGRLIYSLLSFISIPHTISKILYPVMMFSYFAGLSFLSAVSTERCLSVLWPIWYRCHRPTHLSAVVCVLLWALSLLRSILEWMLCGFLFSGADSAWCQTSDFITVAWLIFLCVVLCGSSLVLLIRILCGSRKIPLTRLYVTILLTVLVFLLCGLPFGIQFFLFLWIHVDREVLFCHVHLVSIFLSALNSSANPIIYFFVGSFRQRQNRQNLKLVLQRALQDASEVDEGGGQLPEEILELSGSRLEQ
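System: HEK293 cells stably expressing human MrgX1 receptor; Dosing: test compound in the initial addition of three; Schedule: overnight plating, then 30 min 37 °C plus 30 min room-temperature dye loading; Detection: kinetic calcium dye fluorescence, Fluo-4 NW; Controls: per-plate positive and negative controls for Z′ factor.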
MrgX1 allo act – positive allosteric modulators of MrgX1, primary screen, HEK293 cells, Fluo-4 calcium flux; AID 588675, 2011; B-score at 10 µM; hit rate 0.63% among 310,000; FDSS; stronger effect = higher value;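 active = plate-corrected calcium response at least 3 library SD above typical, normal starting fluorescence, not activating the receptor alone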;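 note: compound read alongside a low EC10 to EC30 dose of BAM8-22 agonist; peak minus trough fluorescence over baseline measured at the second addition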
RGS4 act – RGS4 potentiators or activators, primary screen, cell-based, HEK293 M3R inducible RGS4, calcium flux; AID 463111, 2010; hit rate 0.92% among 310,000; carbachol calcium flux Fluo4; stronger effect = lower value; B-score at 10 µM;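 active = B-score of the integrated calcium signal more than 4 SD below the library mean, with starting fluorescence not abnormally high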;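 note: negative B-score means reduced calcium response which marks RGS4 activation or potentiation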
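Material: Inducible-RGS4 HEK293 cells carrying M3 receptor; also added: carbachol at ECmax as muscarinic agonist stimulus; incubation: compound preincubation 20 min at room temperature before agonist; signal: Fluo4-AM (2 µM) calcium-flux fluorescence, kinetic read; measure: integrated calcium ratio converted to B score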
MrgX1 antag – antagonists of human MrgX1 receptor, primary screen, HEK293 cells, Fluo-4 calcium flux | Mas-related G-protein coupled receptor member X1 (Homo sapiens), Q96LB2 | BAM8-22 antagonism; stronger effect = lower value | B-score at 10 µM | hit rate 1.3% among 310,000;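 active = calcium-response B-score plate-corrected more than 3 library SD below zero, starting fluorescence within 5 deviations, no agonist response on first addition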;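 note: peak minus trough fluorescence over baseline after final BAM8-22 challenge near maximal dose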
RGS4 block – RGS4 inhibitors, primary screen, cell-based, HEK293 M3R inducible RGS4, calcium flux; hit rate 0.45% among 310,000; Regulator of G-protein signaling 4 (Homo sapiens), P49798; B-score at 10 µM; Fluo-4 calcium flux; stronger effect = higher value; triggered by carbachol at its EC20;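 active = B-score, a plate-corrected calcium signal, over three deviations above library mean, with baseline fluorescence within five deviations of library mean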;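 note: RGS4 expression induced by doxycycline in cells with stable M3 receptor; B-score is computed from the integrated fluorescence ratio over baseline after carbachol; higher B-score means a larger calcium signal and so more RGS4 inhibition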
Target sequence (P49798 whole entry, looked up): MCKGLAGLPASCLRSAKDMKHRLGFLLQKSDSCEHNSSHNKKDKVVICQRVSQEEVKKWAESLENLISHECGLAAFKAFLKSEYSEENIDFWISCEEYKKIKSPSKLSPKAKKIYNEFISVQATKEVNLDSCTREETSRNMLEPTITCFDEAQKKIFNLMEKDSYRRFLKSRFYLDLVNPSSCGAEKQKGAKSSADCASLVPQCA
Starred values were filed as active, the others as inactive; i = inactive; . = not tested or not shown.

SMILES	MrgX1 ag	MrgX1 allo act	RGS4 act	MrgX1 antag	RGS4 block
CCOC(=O)/C(C#N)=N/Nc1ccc(S(=O)(=O)Nc2cc(OC)nc(OC)n2)cc1	i	i	i	i	i
Cc1nn(-c2ccc(Cl)cc2)c(Cl)c1/C=N/NC(=O)c1ccc(NS(=O)(=O)c2cccs2)cc1	i	13*	i	i	i
CCOc1ccc(NCc2cccn2-c2nnc(N3CCC(C(=O)NCCCN4CCCCC4)CC3)s2)cc1	i	i	-9*	i	i
Cc1ccc(C)c(C(=O)COC(=O)CCCC(=O)Nc2cc(C(F)(F)F)ccc2Cl)c1	i	i	i	-7*	i
CCCCCc1ccc(OCCCC[n+]2ccccc2)c(CCCCC)c1	i	i	-7.8*	i	i
CCN1C(=O)/C(=C2\SC(=S)N(NC(=O)c3ccccc3O)C2=O)c2ccccc21	i	15*	i	i	i
O=C(OCC(=O)N1CCCc2ccccc21)c1ccc(F)c(S(=O)(=O)N2CCOCC2)c1	i	i	i	i	i
CCCCSCc1nc2ccccn2c1Br	i	i	i	i	i
CC1CN(CCCCOc2cccc(Oc3ccccc3)c2)CC(C)O1 (centres undefined)	i	i	i	i	i
CC(=O)N1CCCc2cc(S(=O)(=O)N3CCCC(C(=O)Nc4cccc(C)c4)C3)ccc21 (centres undefined)	i	i	i	i	i
Cc1ccc(NC(=O)C(=O)NCCCN2CCOCC2)c(C)c1	i	i	i	i	i
Cc1ccc(C)c(OCC(=O)Nc2nc3ccc([N+](=O)[O-])cc3s2)c1	i	i	i	-7.2*	i
O=C(Nc1ccnn1C1CCN(Cc2ccn[nH]2)CC1)c1ccccc1	i	i	i	i	i
CCN1CCN(c2nn3c(=O)c4ccccc4nc3c3ccccc23)CC1	i	i	-8.6*	i	i
O=C(NN1C(=O)c2ccc(-c3ccc4c(c3)C(=O)N(NC(=O)c3cccnc3)C4=O)cc2C1=O)c1cccnc1	i	i	i	i	i
CC(C)Oc1ccc(CSC(=N)N)cc1	i	i	i	i	i
CCCNc1nc2c(c(=O)n(C)c(=O)n2C)n1CCCc1ccccc1	i	i	i	i	i
CSc1cccc(N2CC(C(=O)N(CC(C)C)c3c(N)n(Cc4ccccc4)c(=O)[nH]c3=O)CC2=O)c1 (centres undefined)	i	i	i	i	i
O=C(N/N=C/c1ccc(F)cc1)c1cccc(NC(=O)c2ccc(F)cc2)c1	i	i	-7.3*	i	i
CCOC(=O)c1c(-c2cccc([N+](=O)[O-])c2)csc1NC(=O)C1CCCCC1	i	i	-9.2*	i	i
COc1cc(/C=C2/C(=O)N(c3cccc(Br)c3)N=C2C)cc(OC)c1O	62*	i	i	i	i
C=CCn1c(=O)/c(=C/c2ccc(O)cc2)s/c1=C(/C#N)c1nnc2n1CCCCC2	36*	i	.	i	.
Cc1cc2[nH]c3c(c[n+](C)c4ccccc34)c2cc1C	i	i	-7.1*	i	i
O=C(COC(=O)CCc1ccc(S(=O)(=O)N2CCOCC2)cc1)NCc1ccccc1Cl	i	i	i	i	i
CCn1c2ccccc2c2cc(NC(=O)c3ccc(Br)o3)ccc21	i	i	i	-7.5*	i
SMILES	MrgX1 ag	MrgX1 allo act	RGS4 act	MrgX1 antag	RGS4 block
Cc1nn(-c2ccccc2)c(Cl)c1/C=N/NC(=O)c1ccccc1F	i	i	i	i	i
CCOC(=O)N1CCN(C(=O)C2CCN(c3nnc(-n4cccc4)s3)CC2)CC1	i	i	i	i	i
N#CC1=C(N)SC(N)=C(C#N)C1CCC1CCCCC1	i	i	i	-8.8*	i
CCOC(=O)CSc1nc2c(sc(=S)n2-c2ccccc2OC)c(=O)n1Cc1ccco1	40*	i	i	i	i
O=C(NCCc1csc(-c2cccnc2)n1)c1ccc(Cl)cc1	i	i	i	i	i
O=C(c1cc(-c2ccc(Cl)cc2Cl)on1)N1CCCC1	i	i	i	i	i
O=C(NC(Nc1nc2ccc([N+](=O)[O-])cc2s1)(C(F)(F)F)C(F)(F)F)c1ccccc1Cl	i	i	i	-5.5*	i
O=C(Nc1nc(-c2ccccc2)cs1)c1ccccc1NS(=O)(=O)c1ccc(F)cc1	i	i	-7.2*	i	i
CC1(c2ccccc2)NC(=O)N(CC(=O)Nc2ccccc2N2CCCC2)C1=O (centres undefined)	i	i	i	i	i
CCN(CC)c1ccc(N=CN2CCOCC2)cc1	i	i	i	i	i
CCc1ccc(C2C(C#N)=C(N)SC(N)=C2C#N)cc1	i	i	i	-5.3*	i
CCn1ncc(Br)c1C(=O)Nc1cc(C)on1	.	.	i	.	i
NC(=O)c1ncn([C@@H]2O[C@H](CO)[C@@H](O)[C@H]2O)c1O	i	i	i	-9*	i
COc1ccc(NC(=O)CCCn2nc(C)c3c(C)n(-c4ccccc4)nc3c2=O)cc1OC	i	i	i	i	i
Cc1ccc(SCC(=O)OCC(=O)N(C)CC(=O)Nc2ccc(F)cc2)cc1C	48*	i	i	i	i
C=CC[n+]1c(-c2ccc(Cl)cc2Cl)csc1Nc1ccc(NC(C)=O)cc1	i	i	-7*	i	i
Cc1cc(C)cc(OCCNC(=O)c2cc(S(=O)(=O)N3CCOCC3)ccc2F)c1	i	i	i	i	i
Cc1c(C(=O)OC(C)C(C)C[N+](C)(C)C)oc2ccccc12 (centres undefined)	i	i	-8.4*	i	i
COCCN=c1scc(-c2ccco2)n1/N=C/c1ccc(O)c(O)c1O	i	i	.	i	.
